ChEMBL document CHEMBL4330127, “Discovery of Novel Pyruvate Dehydrogenase Kinase 4 Inhibitors for Potential Oral Treatment of Metabolic Diseases” (J Med Chem, 2019)
pIC50: −log10 of the molar value.

Legend:
[1] = AUCt in rat at 10 mg/kg, po; type: ADME, organism-based; conditions: in vivo
In short: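 Male rats given a single dose, 5 mg/kg intravenously or 10 mg/kg orally. Plasma PK parameters were reported as mean ± SD: AUCt, AUC∞, Cmax, Tmax, T1/2, CL, Vss and oral bioavailability F.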

HCT-116 [2] = assay: Induction of apoptosis in human HCT116 cells assessed as early apoptotic cells at 25 uM after 24 hrs in presence of oxaliplatin by Annexin V/propidium iodide staining based flow cytometry (reference value: 7.31%); type: functional
[3] = biological target: Cellular tumor antigen p53 (Homo sapiens) (UniProt P04637); assay: Induction of p53 phosphorylation at Ser-15 residue in human RKO cells after 24 hrs by Western blot analysis; type: cell-based
In short: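 HCT116 and RKO cells given a range of compound doses for 24 h; lysates probed by Western blot for apoptosis-related proteins (p53, BAX, BCLxL).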

[4] = Oral bioavailability in rat at 10 mg/kg; type: ADME, organism-based; conditions: in vivo
HCT-116 [5] = assay: Induction of apoptosis in human HCT116 cells assessed as late apoptotic cells at 25 uM after 24 hrs in presence of oxaliplatin by Annexin V/propidium iodide staining based flow cytometry (reference value: 14.2%); type: functional
RKO [6] = assay: Induction of apoptosis in human RKO cells assessed as late apoptotic cells at 50 uM after 24 hrs by Annexin V/propidium iodide staining based flow cytometry (reference value: 7.42%); type: functional
RKO [7] = assay: Induction of apoptosis in human RKO cells assessed as early apoptotic cells at 10 uM after 24 hrs by Annexin V/propidium iodide staining based flow cytometry (reference value: 9.62%); type: functional
NIH3T3 = assay: Cytotoxicity against mouse NIH/3T3 cells; type: cell-based
RKO [8] = assay: Induction of apoptosis in human RKO cells assessed as early apoptotic cells at 50 uM after 24 hrs by Annexin V/propidium iodide staining based flow cytometry (reference value: 9.62%); type: functional
[9] = biological target: UDP-glucuronosyltransferase 1A9 (Homo sapiens, UniProt O60656); assay: Inhibition of UGT1A9 in human liver microsomes assessed as reduction in mycophenolic acid glucuronidation by tandem mass spectrometry analysis; type: ADME
In short: (§1)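 Pooled human liver microsomes; test compound at final 0–50 μM in a cocktail incubation with probe substrates: midazolam 1′-hydroxylation (CYP3A), SN-38 glucuronidation (UGT1A1), trifluoperazine N-glucuronidation (UGT1A4), mycophenolic acid glucuronidation (UGT1A9), naloxone 3-glucuronidation (UGT2B7). Metabolites measured by tandem MS; IC50 determined; duplicate.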

HCT-116 [10] = assay: Cell cycle arrest in human HCT116 cells assessed as accumulation at G1/G0 phase at 25 uM after 24 hrs propidium iodide staining based flow cytometry (reference value: 42%); type: functional
In short: (§2)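 HCT116 and RKO cells were treated with compound alone or with oxaliplatin for 24 h before harvest. Cells were stained with propidium iodide, and DNA content was analysed by flow cytometry. Cell-cycle phase populations, including sub-G1, are given as percentages.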

HCT-116 [11] = assay: Induction of apoptosis in human HCT116 cells assessed as early apoptotic cells at 10 uM after 24 hrs by Annexin V/propidium iodide staining based flow cytometry (reference value: 4.36%); type: functional
RKO [12] = assay: Induction of apoptosis in human RKO cells assessed as live cells at 10 uM after 24 hrs by Annexin V/propidium iodide staining based flow cytometry (reference value: 82.4%); type: functional
RKO [13] = assay: Cell cycle arrest in human RKO cells assessed as accumulation at sub-G1 phase at 25 uM after 24 hrs in presence of oxaliplatin propidium iodide staining based flow cytometry (reference value: 12%); type: functional; in short: as §2
Mus musculus = assay: Antiallergic activity in mouse model of IgE/antigen-stimulated passive cutaneous anaphylaxis assessed as Evans blue exudation at 50 mg/kg, ip administered as single dose for 1 hr treated at 24 hrs post anti-DNP IgE treatment followed by DNP-HSA/Evans blue addition and measured after 1 hr (reference value: 149 +/- 16.9 ug/ml); type: functional
[14] = biological target: [Pyruvate dehydrogenase (acetyl-transferring)] kinase isozyme 4, mitochondrial (Homo sapiens, UniProt Q16654); assay: Inhibition of PDK4 in HEK293T cells assessed as reduction in PDHE1alpha phosphorylation at Ser-232 residue by measuring phosphorylated PDHE1alpha level at 10 uM after 24 hrs by Western blot analysis; type: cell-based
In short: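 HEK293T cells grown in high-glucose DMEM with 10% FBS at 37 °C, 5% CO2. Medium renewed after 24 h, then cells exposed to compound for 24 h and lysed. 20 μg protein per lane Western blotted with antibodies to phospho-PDHE1α Ser232, Ser293 and Ser300 and to total PDHE1α. Band intensity quantified relative to control; triplicate.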

HCT-116 [15] = assay: Cell cycle arrest in human HCT116 cells assessed as accumulation at G1/G0 phase at 25 uM after 24 hrs in presence of oxaliplatin propidium iodide staining based flow cytometry (reference value: 41.3%); type: functional; in short: as §2
CHO-K1 = assay: Cytotoxicity against CHOK1 cells; type: cell-based; conditions: Cricetulus griseus
HCT-116 [16] = assay: Cell cycle arrest in human HCT116 cells assessed as accumulation at G2/M phase at 25 uM after 24 hrs propidium iodide staining based flow cytometry (reference value: 22.2%); type: functional; in short: as §2
HCT-116 [17] = assay: Cell cycle arrest in human HCT116 cells assessed as accumulation at sub-G1 phase at 10 uM after 24 hrs propidium iodide staining based flow cytometry (reference value: 17.8%); type: functional; in short: as §2
HCT-116 [18] = assay: Cell cycle arrest in human HCT116 cells assessed as accumulation at G1/G0 phase at 10 uM after 24 hrs propidium iodide staining based flow cytometry (reference value: 42%); type: functional; in short: as §2
HCT-116 [19] = assay: Cell cycle arrest in human HCT116 cells assessed as accumulation at S phase at 10 uM after 24 hrs propidium iodide staining based flow cytometry (reference value: 18%); type: functional; in short: as §2
RKO [20] = assay: Induction of apoptosis in human RKO cells assessed as early apoptotic cells at 25 uM after 24 hrs by Annexin V/propidium iodide staining based flow cytometry (reference value: 9.62%); type: functional
[21] = Drug metabolism in human liver microsomes assessed as hydroxyl metabolite formation at 100 uM preincubated for 5 mins followed by NADPH/UDPGA addition and measured up to 2 hrs by LC-MS/MS analysis; type: ADME, Microsome
In short: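 Pooled human liver microsomes (1.0 mg/mL) were mixed with alamethicin (25 μg/mg protein) and kept on ice for 15 min. Substrate (100 μM) was added and the mix preincubated 5 min at 37 °C. NADPH (1.3 mM) and UDPGA (5 mM) were then added and incubation ran 2 h with agitation. The reaction was stopped with ice-cold acetonitrile, centrifuged, and the supernatant analysed by LC-MS/MS (ESI positive, transition 358.2 → 84.1).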

CYP3A = CYP3A (Homo sapiens, UniProt P08684+P20815+P24462+Q9HB55); assay: Inhibition of CYP3A in human liver microsomes assessed as reduction in midazolam 1'-hydroxylation by tandem mass spectrometry analysis; type: ADME; conditions: probe midazolam (1'-hydroxylation); in short: as §1
HCT-116 [22] = assay: Induction of apoptosis in human HCT116 cells assessed as live cells at 10 uM after 24 hrs by Annexin V/propidium iodide staining based flow cytometry (reference value: 84.4%); type: functional
RKO [23] = assay: Cell cycle arrest in human RKO cells assessed as accumulation at S phase at 25 uM after 24 hrs in presence of oxaliplatin propidium iodide staining based flow cytometry (reference value: 4.5%); type: functional

Chain of Cellular tumor antigen p53 (Homo sapiens) (P04637 whole entry, looked up): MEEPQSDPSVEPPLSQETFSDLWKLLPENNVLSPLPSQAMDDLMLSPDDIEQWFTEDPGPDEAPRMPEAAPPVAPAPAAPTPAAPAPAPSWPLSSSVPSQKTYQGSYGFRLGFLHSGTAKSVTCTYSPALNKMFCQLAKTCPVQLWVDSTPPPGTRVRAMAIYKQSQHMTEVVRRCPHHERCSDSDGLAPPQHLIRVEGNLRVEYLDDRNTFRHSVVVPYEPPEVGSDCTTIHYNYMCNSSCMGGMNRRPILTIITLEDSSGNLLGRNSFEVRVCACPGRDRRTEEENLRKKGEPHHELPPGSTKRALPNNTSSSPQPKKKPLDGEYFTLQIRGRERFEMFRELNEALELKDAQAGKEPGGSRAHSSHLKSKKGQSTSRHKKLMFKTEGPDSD
Chain of [Pyruvate dehydrogenase (acetyl-transferring)] kinase isozyme 4, mitochondrial (Q16654 whole entry, looked up): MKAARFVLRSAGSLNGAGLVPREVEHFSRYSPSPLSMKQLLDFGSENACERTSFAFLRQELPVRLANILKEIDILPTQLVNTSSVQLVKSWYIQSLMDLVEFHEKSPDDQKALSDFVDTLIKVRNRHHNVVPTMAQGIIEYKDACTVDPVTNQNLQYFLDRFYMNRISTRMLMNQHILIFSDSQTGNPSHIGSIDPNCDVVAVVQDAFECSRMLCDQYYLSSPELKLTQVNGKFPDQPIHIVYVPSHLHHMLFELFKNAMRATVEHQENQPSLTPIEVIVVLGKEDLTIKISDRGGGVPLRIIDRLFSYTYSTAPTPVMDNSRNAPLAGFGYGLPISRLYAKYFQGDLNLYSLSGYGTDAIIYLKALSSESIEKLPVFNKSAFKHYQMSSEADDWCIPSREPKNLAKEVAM
Chain of UDP-glucuronosyltransferase 1A9 (O60656 whole entry): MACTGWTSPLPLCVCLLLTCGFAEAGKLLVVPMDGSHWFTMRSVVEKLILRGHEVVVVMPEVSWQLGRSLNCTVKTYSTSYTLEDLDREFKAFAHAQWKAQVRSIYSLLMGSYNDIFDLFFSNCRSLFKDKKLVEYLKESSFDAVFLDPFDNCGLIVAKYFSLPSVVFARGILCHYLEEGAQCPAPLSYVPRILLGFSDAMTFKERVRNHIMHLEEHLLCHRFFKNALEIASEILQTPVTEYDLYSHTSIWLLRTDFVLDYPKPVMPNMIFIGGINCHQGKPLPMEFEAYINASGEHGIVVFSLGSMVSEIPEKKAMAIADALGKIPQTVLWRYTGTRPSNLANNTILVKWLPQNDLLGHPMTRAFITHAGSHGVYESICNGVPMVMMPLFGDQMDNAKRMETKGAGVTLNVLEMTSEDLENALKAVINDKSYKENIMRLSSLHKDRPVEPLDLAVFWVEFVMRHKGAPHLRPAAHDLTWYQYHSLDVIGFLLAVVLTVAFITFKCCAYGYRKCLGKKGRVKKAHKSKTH

Structure (SMILES): Cl.O=C1c2ccccc2C(=O)c2c1cccc2-c1cnn(C2CCNCC2)c1
- AUC(0-t) [1]: 8920 ng·h/mL
- Activity (HCT-116 [2]): 7.7%
- Activity [3]: Dose-dependent effect
- bioavailability [4]: 63.6%
- Activity (HCT-116 [5]): 21.8%
- Activity (RKO [6]): 49%
- Activity (RKO [7]): 5.2%
- pIC50 (NIH3T3): 4.40
- Activity (RKO [8]): 41.4%
- pIC50 [9]: < 4.30
- Activity (HCT-116 [10]): 19%
- Activity (HCT-116 [11]): 2.9%
- Activity (RKO [12]): 82.8%
- Activity (RKO [13]): 67.4%
- Activity (Mus musculus): 49.9 µg/mL
- fold change (FC) [14]: 0.04
- Activity (HCT-116 [15]): 17.8%
- pIC50 (CHO-K1): 4.44
- Activity (HCT-116 [16]): 37.1%
- Activity (HCT-116 [17]): 14.4%
- Activity (HCT-116 [18]): 41.6%
- Activity (HCT-116 [19]): 29.1%
- Activity (RKO [20]): 19.3%
- Drug metabolism [21]: Metabolite_Detected
- pIC50 (CYP3A): 4.44
- Activity (HCT-116 [22]): 77.9%
- Activity (RKO [23]): 5.2%
